Measurements as given in ChEMBL document CHEMBL2311434, “Search for new tools to combat Gram-negative resistant bacteria among amine derivatives of 5-arylidenehydantoin” (2013).
≈ marks a conversion by molar mass, not a printed value. Calls of active or inactive are those of the source. The calls are words filed in the database; no cut-off is given here. Peptide text beside a SMILES is read from it. * marks the point of attachment. βNA = c1ccc2cc(N*)ccc2c1

Assays:
[1] = test system: Klebsiella aerogenes; experiment: Chemosensitization of Enterobacter aerogenes CM-64 overexpressing AcrAB-TolC assessed as decrease in chloramphenicol MIC at 63 uM relative to control; format: functional
Summary of the method: (§1)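 About 10^6 cells were put into 1 mL Mueller-Hinton broth with twofold serial dilutions of the antibiotic (CLSI). A fixed sub-inhibitory compound concentration was added, set without antibiotic, usually ≤1/4 MIC. Controls ran without inhibitor. Plates were read after 18 h at 37 °C. MICs are the means of three independent determinations. Activity gain = MIC without compound / MIC with compound.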

[2] = test system: Klebsiella aerogenes; experiment: Chemosensitization of Enterobacter aerogenes CM-64 overexpressing AcrAB-TolC assessed as decrease in sparfloxacin MIC at 63 uM relative to control; format: functional; summary of the method: as §1
[3] = test system: Klebsiella aerogenes; experiment: Chemosensitization of Enterobacter aerogenes CM-64 overexpressing AcrAB-TolC assessed as decrease in nalidixic acid MIC at 63 uM relative to control; format: functional; summary of the method: as §1
[4] = test system: Klebsiella aerogenes; experiment: Antibacterial activity against Enterobacter aerogenes CM-64 overexpressing AcrAB-TolC assessed as growth inhibition after 18 hrs by CLSI broth dilution method; format: functional; details: CM-64, 18 h
Summary of the method: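 Intrinsic MIC of each compound with no antibiotic added. About 10^6 cells were inoculated into 1 mL Mueller-Hinton broth with twofold serial dilutions, following CLSI guidelines. Plates were read after 18 h at 37 °C, in triplicate. MIC is the mean of three independent determinations.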

[5] = test system: Klebsiella aerogenes; experiment: Antibacterial activity against wild type Enterobacter aerogenes ATCC 13048 assessed as growth inhibition after 18 hrs by CLSI broth dilution method; format: functional; details: ATCC 13048, 18 h
Summary of the method: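 Broth dilution per CLSI in Mueller-Hinton broth, about 10^6 cells per 1 mL, read after 18 h at 37 °C. The compound alone, with no antibiotic, against reference strain ATCC 13048. MIC is the mean of three independent determinations.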

[6] = test system: Klebsiella aerogenes; experiment: Chemosensitization of Enterobacter aerogenes CM-64 overexpressing AcrAB-TolC assessed as decrease in sparfloxacin MIC at 100 uM relative to control; format: functional, organism-based; summary of the method: as §1
[7] = test system: Klebsiella aerogenes; experiment: Chemosensitization of Enterobacter aerogenes CM-64 overexpressing AcrAB-TolC assessed as decrease in nalidixic acid MIC at 100 uM relative to control; format: functional, organism-based; summary of the method: as §1
[8] = test system: Klebsiella aerogenes; experiment: Chemosensitization of wild type Enterobacter aerogenes ATCC 13048 assessed as decrease in nalidixic acid MIC at 100 uM relative to control; format: functional; summary of the method: as §1
[9] = test system: Klebsiella aerogenes; experiment: Chemosensitization of Enterobacter aerogenes CM-64 overexpressing AcrAB-TolC assessed as decrease in sparfloxacin MIC at 200 uM relative to control; format: functional; summary of the method: as §1
[10] = test system: Klebsiella aerogenes; experiment: Chemosensitization of wild type Enterobacter aerogenes ATCC 13048 assessed as decrease in nalidixic acid MIC at 200 uM relative to control; format: functional; summary of the method: as §1
[11] = test system: Klebsiella aerogenes; experiment: Chemosensitization of Enterobacter aerogenes CM-64 overexpressing AcrAB-TolC assessed as decrease in nalidixic acid MIC at 100 uM relative to control
[12] = test system: Klebsiella aerogenes; experiment: Chemosensitization of wild type Enterobacter aerogenes ATCC 13048 assessed as decrease in nalidixic acid MIC at 63 uM relative to control; format: functional
Summary of the method: (§2)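 Antibiotic MIC by CLSI broth dilution: about 10^6 cells in 1 mL Mueller-Hinton broth with twofold antibiotic dilutions, 18 h at 37 °C, in triplicate. Compound held at a fixed sub-inhibitory level (≤MIC/4) set without antibiotic. Controls ran without inhibitor and without antibiotic. PAβN 50 µM served as reference. Activity gain = MIC without compound / MIC with compound. MICs are the mean of three determinations.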

[13] = test system: Klebsiella aerogenes; experiment: Chemosensitization of wild type Enterobacter aerogenes ATCC 13048 assessed as decrease in […] at 50 uM relative to control; format: functional, organism-based
[14] = test system: Klebsiella aerogenes; experiment: Chemosensitization of wild type Enterobacter aerogenes ATCC 13048 assessed as decrease in chloramphenicol MIC at 63 uM relative to control; format: functional, organism-based; summary of the method: as §2
[15] = test system: Klebsiella aerogenes; experiment: Chemosensitization of wild type Enterobacter aerogenes ATCC 13048 assessed as decrease in sparfloxacin MIC at 63 uM relative to control; format: functional, organism-based; summary of the method: as §1
[16] = test system: Klebsiella aerogenes; experiment: Chemosensitization of Enterobacter aerogenes CM-64 overexpressing AcrAB-TolC assessed as decrease in chloramphenicol MIC at 200 uM relative to control; format: functional; summary of the method: as §1
[17] = test system: Klebsiella aerogenes; experiment: Chemosensitization of Enterobacter aerogenes CM-64 overexpressing AcrAB-TolC assessed as decrease in nalidixic acid MIC at 200 uM relative to control; format: functional; summary of the method: as §1
[18] = test system: Klebsiella aerogenes; experiment: Chemosensitization of wild type Enterobacter aerogenes ATCC 13048 assessed as decrease in chloramphenicol MIC at 200 uM relative to control; format: functional, organism-based; summary of the method: as §2

Structure (SMILES) | fold change (FC) [2] | MIC [4] [µM] | MIC [5] [µM] | other results
O=C(CN1C(=O)N/C(=C\c2ccccc2)C1=O)N1CCN(CCO)CC1 | 2 | 250 (≈ 89.6 µg/mL) | 125 (≈ 44.8 µg/mL) | fold change (FC) [1]: 2; fold change (FC) [3]: 4
COc1ccc(/C=C2\NC(=O)N(CC(O)CN3CCN(CCO)CC3)C2=O)c(OC)c1 (centres undefined) | 2 | 250 (≈ 109 µg/mL) | 125 (≈ 54.3 µg/mL) | fold change (FC) [1]: 4; fold change (FC) [3]: 4
COc1ccc(/C=C2\NC(=O)N(CC(O)CN3CCN(c4ccccc4)CC3)C2=O)cc1OC (centres undefined) | – | 500 (≈ 233 µg/mL) | 500 (≈ 233 µg/mL) | Activity [6]: inactive; Activity [7]: Active; fold change (FC) [8]: 2
COc1ccccc1N1CCN(CC(O)CN2C(=O)N/C(=C\c3ccc(Cl)cc3)C2=O)CC1 (centres undefined) | – | 1000 (≈ 471 µg/mL) | 500 (≈ 235 µg/mL) | Activity [9]: inactive; fold change (FC) [10]: 2; fold change (FC) [11]: 4
COc1ccc(/C=C2\NC(=O)N(CC(O)CN3CCN(C(C)=O)CC3)C2=O)cc1 (centres undefined) | – | > 2000 | > 2000 | Activity [2]: inactive; Activity [3]: Active
O=C(N[C@H](CO)[C@H](O)c1ccc([N+](=O)[O-])cc1)C(Cl)Cl [CHLORAMPHENICOL] | – | 256 (≈ 82.7 µg/mL) | 4 (≈ 1.29 µg/mL) | –
CCN(CC)c1ccc(/C=C2\NC(=O)N(CC(O)CN3CCN(CCO)CC3)C2=O)cc1 (centres undefined) | 4 | 250 (≈ 111 µg/mL) | 125 (≈ 55.7 µg/mL) | fold change (FC) [1]: 4; fold change (FC) [3]: 4; fold change (FC) [12]: 2
N=C(N)NCCC[C@H](NC(=O)[C@@H](N)Cc1ccccc1)C(=O)Nc1ccc2ccccc2c1 [PABETAN] (H-Phe-Arg-βNA) | – | 5000 (≈ 2230 µg/mL) | 5000 (≈ 2230 µg/mL) | Activity [13]: Active
COc1ccc(/C=C2\NC(=O)N(CC(O)CNCCCN3CCN(C)CC3)C2=O)cc1.Cl (centres undefined) | – | > 2000 | > 2000 | Activity [14]: Active; Activity [2]: inactive; Activity [15]: Active; fold change (FC) [12]: 2
CC(C)NCC(O)CN1C(=O)N/C(=C\c2ccc(Br)cc2)C1=O (centres undefined) | – | > 1250 | > 1250 | –
COc1ccc(/C=C2\NC(=O)N(CC(O)CN3CCOCC3)C2=O)cc1 (centres undefined) | – | > 2000 | > 2000 | Activity [2]: inactive
COc1ccc(/C=C2\NC(=O)N(CC(O)CN3CCN(C)CC3)C2=O)cc1.Cl (centres undefined) | 2 | > 2000 | > 2000 | –
COc1ccc(/C=C2\NC(=O)N(CC(O)CN3CCN(c4ccccc4OC)CC3)C2=O)cc1OC (centres undefined) | – | 1000 (≈ 497 µg/mL) | 1000 (≈ 497 µg/mL) | fold change (FC) [16]: 2; Activity [9]: inactive; Activity [17]: Active
O=C(CN1C(=O)N/C(=C\c2ccc(Br)cc2)C1=O)N1CCN(CCO)CC1 | – | > 1250 | > 1250 | fold change (FC) [3]: 4
COc1ccccc1N1CCN(CC(O)CN2C(=O)N/C(=C\c3ccccc3)C2=O)CC1 (centres undefined) | – | 1000 (≈ 437 µg/mL) | 500 (≈ 218 µg/mL) | Activity [9]: inactive; Activity [17]: Active; fold change (FC) [10]: 2
CCOc1ccccc1N1CCN(CC(O)CN2C(=O)N/C(=C\c3ccc(Cl)cc3)C2=O)CC1 (centres undefined) | – | 1000 (≈ 485 µg/mL) | 500 (≈ 242 µg/mL) | Activity [18]: Active; fold change (FC) [9]: 2; fold change (FC) [11]: 4
COc1ccc(/C=C2\NC(=O)N(CC(O)CN3CCNCC3)C2=O)cc1.Cl.Cl (centres undefined) | 2 | > 2000 | > 2000 | –
COc1ccc(/C=C2\NC(=O)N(CC(O)CNC(C)C)C2=O)c(OC)c1 (centres undefined) | 4 | 250 (≈ 90.9 µg/mL) | 250 (≈ 90.9 µg/mL) | fold change (FC) [1]: 4; Activity [15]: Active; fold change (FC) [3]: 4; fold change (FC) [12]: 2
C[C@@H]1CN(c2c(F)c(N)c3c(=O)c(C(=O)O)cn(C4CC4)c3c2F)C[C@H](C)N1 [SPARFLOXACIN] | – | 1 (≈ 0.392 µg/mL) | 0.06 (≈ 0.0235 µg/mL) | –
CC(C)NCC(O)CN1C(=O)N/C(=C\c2ccc(Cl)cc2)C1=O (centres undefined) | 4 | 250 (≈ 84.5 µg/mL) | 250 (≈ 84.5 µg/mL) | fold change (FC) [1]: 4; Activity [15]: Active; Activity [3]: Active
CCn1cc(C(=O)O)c(=O)c2ccc(C)nc21 [NALIDIXIC ACID] | – | 128 (≈ 29.7 µg/mL) | 8 (≈ 1.86 µg/mL) | –
O=C1N/C(=C\c2ccc(Cl)cc2)C(=O)N1CC(O)CN1CCN(CCO)CC1 (centres undefined) | – | 250 (≈ 102 µg/mL) | 250 (≈ 102 µg/mL) | Activity [2]: inactive; Activity [15]: Active; fold change (FC) [3]: 4
COc1ccc(/C=C2\NC(=O)N(CC(O)CN3CCCCC3)C2=O)cc1 (centres undefined) | – | > 2000 | > 2000 | –
